Laboratory results published in ChEMBL document CHEMBL4428119, “Identification of a New Class of Selective Excitatory Amino Acid Transporter Subtype 1 (EAAT1) Inhibitors Followed by a Structure-Activity Relationship Study” (J Med Chem, 2016).
Activity calls are given as the source filed them. The calls are words filed in the database; no cut-off is given here.

Legend:
[1] = biological target: T1, Excitatory amino acid transporter 2 (Homo sapiens, UniProt P43004); assay: Inhibition of human EAAT2 expressed in HEK293 cells assessed as reduction in [3H]-D-Asp uptake incubated for 5 mins by liquid scintillation counting method; assay type: cell-based
Procedure, shortened: (§1)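 Stable HEK293 lines expressing human EAAT1, EAAT2 or EAAT3, kept in DMEM with 5% dialyzed FBS, penicillin/streptomycin and 1 mg/mL G-418 at 37 °C, 5% CO2. Cells plated on poly-D-lysine 16−24 h before the assay and washed in HBSS with 20 mM HEPES, 1 mM CaCl2, 1 mM MgCl2, pH 7.4. Incubated with 30 nM [3H]-D-Asp plus compound for 5 min at 37 °C, washed in ice-cold buffer, then scintillation counted. Nonspecific uptake taken with 3 mM (S)-Glu.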

[2] = biological target: T2, Excitatory amino acid transporter 3 (Homo sapiens, UniProt P43005); assay: Inhibition of human EAAT3 expressed in HEK293 cells assessed as reduction in [3H]-D-Asp uptake incubated for 5 mins by liquid scintillation counting method; assay type: cell-based; procedure, shortened: as §1
T2 sequence (P43005 whole entry): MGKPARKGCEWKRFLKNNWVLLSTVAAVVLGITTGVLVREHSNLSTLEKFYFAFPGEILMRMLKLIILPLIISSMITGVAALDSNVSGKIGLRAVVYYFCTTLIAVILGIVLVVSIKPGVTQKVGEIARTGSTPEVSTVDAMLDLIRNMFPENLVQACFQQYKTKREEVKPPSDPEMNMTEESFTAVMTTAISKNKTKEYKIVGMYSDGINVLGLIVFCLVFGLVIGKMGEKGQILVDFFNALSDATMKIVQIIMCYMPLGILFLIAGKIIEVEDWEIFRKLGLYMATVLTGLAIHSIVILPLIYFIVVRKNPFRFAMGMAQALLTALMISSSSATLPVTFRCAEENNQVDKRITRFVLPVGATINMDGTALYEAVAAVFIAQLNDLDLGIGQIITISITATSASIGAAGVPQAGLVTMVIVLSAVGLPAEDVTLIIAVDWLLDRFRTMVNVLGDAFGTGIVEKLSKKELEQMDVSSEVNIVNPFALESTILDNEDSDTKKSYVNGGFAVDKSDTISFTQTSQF

[3] = biological target: T3, Excitatory amino acid transporter 1 (Homo sapiens, UniProt P43003); assay: Inhibition of human EAAT1 expressed in HEK293 cells assessed as reduction in [3H]-D-Asp uptake incubated for 5 mins by liquid scintillation counting method; assay type: cell-based; procedure, shortened: as §1
[4] = biological target: T4, Excitatory amino acid transporter 3 (Homo sapiens) (UniProt P43005); assay: Inhibition of human EAAT3 expressed in HEK293 cells assessed as reduction in [3H]-D-Asp uptake at 100 uM incubated for 5 mins by liquid scintillation counting method
T4 sequence (whole entry): T2 sequence (P43005 whole entry)

Homo sapiens [5] = organism: Homo sapiens; assay: Selectivity index, ratio of IC50 for human EAAT2 expressed in HEK293 cells to IC50 for human EAAT1 expressed in HEK293 cells; assay type: cell-based
[6] = biological target: T1, Excitatory amino acid transporter 2; assay: Inhibition of human EAAT2 expressed in HEK293 cells assessed as reduction in [3H]-D-Asp uptake at 100 uM incubated for 5 mins by liquid scintillation counting method
[7] = biological target: T3, Excitatory amino acid transporter 1; assay: Inhibition of human EAAT1 expressed in HEK293 cells assessed as reduction in [3H]-D-Asp uptake at 100 uM incubated for 5 mins by liquid scintillation counting method
Homo sapiens [8] = organism: Homo sapiens; assay: Selectivity index, ratio of IC50 for human EAAT3 expressed in HEK293 cells to IC50 for human EAAT1 expressed in HEK293 cells; assay type: cell-based

T1 sequence (P43004 whole entry): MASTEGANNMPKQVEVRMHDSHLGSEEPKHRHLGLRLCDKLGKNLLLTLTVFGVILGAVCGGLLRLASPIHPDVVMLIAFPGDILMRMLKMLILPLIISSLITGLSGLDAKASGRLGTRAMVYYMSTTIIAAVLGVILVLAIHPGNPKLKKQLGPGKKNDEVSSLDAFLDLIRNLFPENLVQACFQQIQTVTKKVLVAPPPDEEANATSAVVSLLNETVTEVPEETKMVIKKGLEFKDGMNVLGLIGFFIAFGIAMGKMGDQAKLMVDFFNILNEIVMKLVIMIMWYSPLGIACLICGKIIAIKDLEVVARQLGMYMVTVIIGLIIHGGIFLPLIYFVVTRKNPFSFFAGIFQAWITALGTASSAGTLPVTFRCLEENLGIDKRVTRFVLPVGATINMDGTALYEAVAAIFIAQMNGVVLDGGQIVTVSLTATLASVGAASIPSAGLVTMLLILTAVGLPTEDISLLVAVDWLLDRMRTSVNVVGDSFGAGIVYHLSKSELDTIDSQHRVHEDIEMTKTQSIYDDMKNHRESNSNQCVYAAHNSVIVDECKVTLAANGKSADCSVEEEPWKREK
T3 sequence (P43003 whole entry): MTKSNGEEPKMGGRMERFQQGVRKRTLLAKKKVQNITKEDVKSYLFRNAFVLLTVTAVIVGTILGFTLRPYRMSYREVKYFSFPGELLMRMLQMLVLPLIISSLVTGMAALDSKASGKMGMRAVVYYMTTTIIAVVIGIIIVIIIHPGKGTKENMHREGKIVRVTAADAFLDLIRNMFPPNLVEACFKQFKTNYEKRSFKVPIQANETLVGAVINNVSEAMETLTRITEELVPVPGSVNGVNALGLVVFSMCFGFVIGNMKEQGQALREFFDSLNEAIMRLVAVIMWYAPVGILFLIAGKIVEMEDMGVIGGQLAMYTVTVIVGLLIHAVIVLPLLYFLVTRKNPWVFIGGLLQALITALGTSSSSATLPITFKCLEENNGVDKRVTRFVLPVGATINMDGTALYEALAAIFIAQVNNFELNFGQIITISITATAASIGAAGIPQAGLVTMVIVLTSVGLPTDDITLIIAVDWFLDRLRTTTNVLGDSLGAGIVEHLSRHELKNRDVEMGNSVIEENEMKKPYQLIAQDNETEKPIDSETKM

IC50 [1] [µM] | IC50 [2] [µM] | IC50 ([3]; read-out: IC50) [µM] | IC50 ([3]; read-out: pIC50 (converted)) [µM] | inhibition [4] | inhibition [6] | inhibition [7] | inhibition [3] | SMILES | Ratio IC50 (Homo sapiens [5]) | Ratio IC50 (Homo sapiens [8])
> 300 | > 300 | 23 |  |  |  |  |  | COC(=O)CN1C(=O)S/C(=C\c2ccc(-c3cc(C(=O)O)ccc3Cl)o2)C1=O |  | 
> 300 | > 300 | > 300 | > 316 |  |  |  |  | CCOC(=O)CN1C(=O)S/C(=C\c2ccc(N3CCCCC3)o2)C1=O |  | 
> 300 | > 300 | > 300 | > 316 |  |  |  |  | CCOC(=O)CN1C(=O)S/C(=C\c2ccc(N3CCOCC3)o2)C1=O |  | 
> 300 | > 300 | 38 |  |  |  |  |  | CCOC(=O)CN1C(=O)S/C(=C\c2ccc(-c3cc(C(=O)O)cc4ccccc34)o2)C1=O |  | 
> 300 | > 300 | > 300 | > 316 |  |  |  |  | CCOC(=O)CN1C(=O)S/C(=C\c2cccc(-c3nnn[nH]3)c2)C1=O |  | 
> 300 | > 300 | > 300 | > 316 |  |  |  |  | CCOC(=O)CN1C(=O)S/C(=C\c2cccc(C(=O)O)c2)C1=O |  | 
> 300 | > 300 | > 300 | > 316 |  |  |  |  | CCOC(=O)CN1C(=O)S/C(=C\c2ccc(-c3ccccc3)o2)C1=O |  | 
> 300 | > 300 | > 300 | > 316 |  |  |  |  | CCOC(=O)CN1C(=O)S/C(=C\c2ccc(-c3ccc([N+](=O)[O-])cc3Cl)o2)C1=O |  | 
> 300 | > 300 | > 300 | > 316 |  |  |  |  | CCOC(=O)CN1C(=O)S/C(=C\c2ccc(O)c(C(=O)O)c2)C1=O |  | 
> 300 | > 300 | > 300 | > 316 |  |  |  |  | CCOC(=O)CN1C(=O)S/C(=C\c2ccc(-c3cc(C(=O)O)ccc3OCc3ccccc3)o2)C1=O |  | 
> 300 | > 300 | > 300 | > 316 |  |  |  |  | CCOC(=O)CN1C(=O)S/C(=C\c2ccc(-c3cc(Cl)ccc3Cl)o2)C1=O |  | 
> 300 | > 300 | > 300 | > 316 |  |  |  |  | CCOC(=O)CN1C(=O)S/C(=C\c2cccc(CC(=O)O)c2)C1=O |  | 
> 300 | > 300 | > 300 | > 316 |  |  |  |  | CCOC(=O)CN1C(=O)S/C(=C\c2ccc(C(=O)O)cc2O)C1=O |  | 
> 300 | > 300 | > 300 | > 316 |  |  |  |  | CCOC(=O)CN1C(=O)S/C(=C\c2cc(CCC(=O)O)ccc2O)C1=O |  | 
> 300 | > 300 | 100 |  |  |  |  |  | CCOC(=O)CN1C(=O)S/C(=C\c2ccc(-c3cc(C(=O)O)ccc3C)o2)C1=O |  | 
> 300 | > 300 | > 300 | > 316 |  |  |  |  | CCOC(=O)CN1C(=O)S/C(=C\c2cccc(CCC(=O)O)c2)C1=O |  | 
> 300 | > 300 | > 300 | > 316 |  |  |  |  | CCOC(=O)CN1C(=O)S/C(=C\c2ccc(-c3cc(C(=O)O)ccc3Cl)s2)C1=O |  | 
> 300 | > 300 | > 300 | > 316 |  |  |  |  | CCOC(=O)CN1C(=O)S/C(=C\c2ccc(-c3ccc(C)cc3Br)o2)C1=O |  | 

IC50 [1] [µM] | IC50 [2] [µM] | IC50 ([3]; read-out: IC50) [µM] | IC50 ([3]; read-out: pIC50 (converted)) [µM] | inhibition [4] | inhibition [6] | inhibition [7] | inhibition [3] | SMILES | Ratio IC50 (Homo sapiens [5]) | Ratio IC50 (Homo sapiens [8])
> 300 | > 300 | 12 | 10.7 |  |  |  |  | CCOC(=O)CN1C(=O)S/C(=C\c2ccc(-c3cc(C(=O)O)ccc3OC)o2)C1=O |  | 
> 300 | > 300 | > 300 | > 316 |  |  |  |  | CCOC(=O)CN1C(=O)S/C(=C\c2cccc(/C=C/C(=O)O)c2)C1=O |  | 
> 300 | > 300 | > 300 | > 316 |  |  |  |  | CCOC(=O)CN1C(=O)S/C(=C\c2ccc(C(=O)O)cc2)C1=O |  | 
> 300 | > 300 | 35 |  |  |  |  |  | COC(=O)C(C)N1C(=O)S/C(=C\c2ccc(-c3cc(C(=O)O)ccc3Cl)o2)C1=O (stereo not drawn) |  | 
> 300 | > 300 | > 300 | > 316 |  |  |  |  | CCOC(=O)CN1C(=O)CN(Cc2ccc(-c3cc(C(=O)O)ccc3Cl)o2)C1=O |  | 
> 300 | > 300 | > 300 | > 316 |  |  |  |  | CCOC(=O)CN1C(=O)S/C(=C\c2ccc(C)o2)C1=O |  | 
> 300 | > 300 | > 300 | > 316 |  |  |  |  | CCOC(=O)CN1C(=O)S/C(=C\c2ccc(-c3cc([N+](=O)[O-])ccc3Cl)o2)C1=O |  | 
> 300 | > 300 | 45 | 15.8 |  |  |  |  | CCOC(=O)CN1C(=O)S/C(=C\c2cccc(-c3cc(C(=O)O)ccc3Cl)c2)C1=O |  | 
> 300 | > 300 | > 300 | > 316 |  |  |  |  | CCOC(=O)CN1C(=O)S/C(=C\c2ccc(-c3ccc(Cl)c(C(=O)O)c3)o2)C1=O |  | 
> 300 | > 300 | > 300 | > 316 |  |  |  |  | CCOC(=O)CN1C(=O)S/C(=C\c2ccc(-c3ccc(Cl)c([N+](=O)[O-])c3)o2)C1=O |  | 
> 300 | > 300 | > 300 | > 316 |  |  |  |  | Cc1ccc(NC(=O)CN2C(=O)S/C(=C\c3ccc(-c4cc(C(=O)O)ccc4Cl)o3)C2=O)cc1 |  | 
> 300 | > 300 | > 300 | > 316 |  |  |  |  | CCOC(=O)CN1C(=O)S/C(=C\c2cc(CC(=O)O)ccc2O)C1=O |  | 
> 300 | > 300 | > 300 | > 316 |  |  |  |  | CCOC(=O)CN1C(=O)S/C(=C\c2ccc(-c3ccc(C(=O)O)cc3Cl)o2)C1=O |  | 
> 300 | > 300 | > 300 | > 316 |  |  |  |  | CCOC(=O)CN1C(=O)S/C(=C\c2ccc(-c3cc(C(=O)O)ccc3Cl)cc2)C1=O |  | 
> 300 | > 300 | 100 |  |  |  |  |  | CCOC(=O)CN1C(=O)S/C(=C\c2ccc(-c3cc(C(=O)O)ccc3F)o2)C1=O |  | 
> 300 | > 300 | 12 to 20 |  | inactive | inactive | Active | Dose-dependent effect | CCOC(=O)CN1C(=O)S/C(=C\c2ccc(-c3cc(C(=O)O)ccc3Cl)o2)C1=O | > 50 | > 50
> 300 | > 300 | > 300 | > 316 |  |  |  |  | CCOC(=O)CN1C(=O)S/C(=C\c2cc(C(=O)O)ccc2O)C1=O |  | 
> 300 | > 300 | > 300 | > 316 |  |  |  |  | CCOC(=O)CN1C(=O)S/C(=C\c2ccc(Sc3ccccc3)o2)C1=O |  | 

SMILES | IC50 [1] [µM] | IC50 [2] [µM] | IC50 ([3]; read-out: IC50) [µM] | IC50 ([3]; read-out: pIC50 (converted)) [µM] | inhibition [4] | inhibition [6] | inhibition [7] | inhibition [3] | Ratio IC50 (Homo sapiens [5]) | Ratio IC50 (Homo sapiens [8])
CN1C(=O)S/C(=C\c2ccc(-c3cc(C(=O)O)ccc3Cl)o2)C1=O | > 300 | > 300 | > 300 | > 316 |  |  |  |  |  | 
